15 molecules from ChEMBL document CHEMBL5046294, “Rational Design, Chemical Syntheses, and Biological Evaluations of Peripherally Selective Mu Opioid Receptor Ligands as Potential Opioid Induced Constipation Treatment” (J Med Chem, 2022) can be followed below.

The target in assay [1] is T1, Mu-type opioid receptor (Mus musculus, UniProt P42866). Nature of the assay: Antagonist activity at mouse mu opioid receptor expressed in CHO cell membrane assessed as reduction in DAMGO-induced […]-GTPgammaS binding incubated for 1.5 hrs by liquid scintillation counting method. The class given is functional, cell membranes. (Binding of GTPγS marks nucleotide exchange on a G protein.)

For assay [2], the target named is T1, Mu-type opioid receptor. Nature of the assay: Binding affinity to mouse mu opioid receptor expressed in CHO cells in presence of naltrexone incubated for 1.5 hrs by competitive radioligand binding assay. The class given is cell-based. The essentials:
(§1)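 Competition binding. Membranes (30 μg protein) from CHO cells with mouse MOR or KOR, or human DOR. Incubated with radioligand and varying test concentrations in TME buffer, pH 7.4, 1.5 h at 30 °C. Filtration harvest. Nonspecific binding defined with 5 μM naltrexone (MOR), U50,488 (KOR) or SNC80 (DOR). IC₅₀ by nonlinear regression, converted to Ki by Cheng-Prusoff. Selectivity ratios taken from these Ki values. At least three independent experiments.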

Assay [3] addresses Delta-type opioid receptor (Homo sapiens, UniProt P41143). Put plainly: Binding affinity to human delta opioid receptor in presence of SNC80 incubated for 1.5 hrs by competitive radioligand binding assay. The essentials:
as §1

The target of assay [4] is Kappa-type opioid receptor (Mus musculus, UniProt P33534). Nature of the assay: Binding affinity to mouse kappa opioid receptor expressed in CHO cells in presence of U50488 incubated for 1.5 hrs by competitive radioligand binding assay. The class given is cell-based. The essentials:
as §1

Assay [5] can be described thus: Selectivity index, ratio of Ki for binding affinity to human delta opioid receptor to Ki for binding affinity to mouse mu opioid receptor. The essentials: as §1
The species named for assay [6] is Mus musculus. Put plainly: Selectivity index, ratio of Ki for binding affinity to mouse kappa opioid receptor to Ki for binding affinity to mouse mu opioid receptor. The essentials: as §1
Assay [7] deals with Mu-type opioid receptor (Mus musculus) (UniProt P42866). Nature of the assay: Antagonist activity at mouse mu opioid receptor expressed in CHO cell membrane assessed as reduction in DAMGO-induced […]-GTPgammaS binding by measuring maximal efficacy incubated for 1.5 hrs by liquid scintillation counting method relative to control. The class given is functional, cell membranes. The essentials:
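[³⁵S]GTPγS binding. Membranes (10 μg protein) from CHO cells expressing MOR, KOR or DOR. Buffer TME (50 mM Tris, 3 mM MgCl₂, 0.2 mM EGTA, pH 7.4) with 100 mM NaCl, 20 μM GDP and 0.1 nM [³⁵S]GTPγS. Test compound at varying concentrations. Incubation 1.5 h at 30 °C. Nonspecific binding with 20 μM unlabeled GTPγS. Reference full agonist at 3 μM: DAMGO (MOR), U50488H (KOR), SNC80 (DOR). Filtration, then scintillation counting. Duplicates, at least three repeats.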

The subject of assay [8] is Mus musculus. Put plainly: Antinociceptive activity against Swiss Webster mouse assessed as tail withdrawal latency from warm water by measuring maximum possible effect at 10 mg/kg, sc measured after 20 mins by warm water tail immersion assay. The class given is functional. The essentials:
(§2)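 Male Swiss Webster mice, 5–8 weeks, 25–35 g, 6 per group. Tail immersed (distal third) in water at 56 ± 0.1 °C. Mice included only with baseline latency 2–4 s. Compound 10 mg/kg s.c.; in the challenge arm it was given 5 min before morphine 10 mg/kg s.c. Latency read 20 min after injection, 10-s cutoff. %MPE = (test − control)/(10 − control) × 100. Dunnett-corrected one-way ANOVA.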

Assay [9] relates to Mus musculus. Put plainly: Antinociceptive activity against sc dosed Swiss Webster mouse model assessed as effect on morphine induced antinociception by measuring tail withdrawal latency from warm water incubated for 5 mins followed by morphine addition measured after 20 mins by warm water tail immersion assay. The class given is functional. The note with it: time 25.0 min. The essentials: as §2

Each structure is given as a SMILES string. Calls of active or inactive are those of the source.

Take `O=C(N[C@@H]1CC[C@@]2(O)[C@H]3Cc4ccc(O)c5c4[C@@]2(CCN3CC2CC2)[C@H]1O5)c1cc[nH]n1`: the EC50 (as a rule, the concentration at which the effect is half-maximal) at Mu-type opioid receptor [1] worked out at 1.83 nM. Besides, the values for the inhibitory constant (Ki) (at Mu-type opioid receptor [2]; in [3]; in [4]) were 0.28 nM, 14.5 nM and 0.95 nM, respectively. For the same molecule, the Ratio Ki in assay [5] is 52; in the assay listed under Mus musculus [6], 3. Moreover, the maximal response (Emax) (in general, the greatest response seen or fitted, relative to the assay's reference) in assay [7] was 10.9%. Besides, the outcome in the assay on Mus musculus [8] and in the assay with Mus musculus [9] was inactive.

For `O=C(CCc1cn[nH]c1)N[C@@H]1CC[C@@]2(O)[C@H]3Cc4ccc(O)c5c4[C@@]2(CCN3CC2CC2)[C@H]1O5`, the EC50 on Mu-type opioid receptor [1] came out at 4.28 nM. The figures for the inhibition constant (Ki) (at Mu-type opioid receptor [2]; in [3]; in [4]) were 0.3 nM, 97.8 nM and 12.3 nM, respectively. For the same molecule, the Ratio Ki is 322 in assay [5] and 40 in the assay filed under Mus musculus [6]. Besides, the Emax in assay [7] was found to be 10.7%. The result with Mus musculus [8] and in the assay on Mus musculus [9] was inactive.

As to `O=C(N[C@@H]1CC[C@@]2(O)[C@H]3Cc4ccc(O)c5c4[C@@]2(CCN3CC2CC2)[C@H]1O5)c1cn[nH]c1`, the 50% effective concentration (EC50) on Mu-type opioid receptor [1] was 1.77 nM. The inhibitory constant (Ki) (usually a dissociation constant, usually derived from enzyme kinetics or from competition with a known ligand) turned out to be 0.65 nM at Mu-type opioid receptor [2], 46.8 nM in assay [3] and 2.51 nM in assay [4]. Besides, the Ratio Ki in assay [5] turned out to be 72; in the assay filed under Mus musculus [6], 4. In addition, the Emax in assay [7] came out at 16.3%. Besides, the outcome in the assay with Mus musculus [8] and with Mus musculus [9] was inactive.

As for `O=C(Cc1ncc[nH]1)N[C@@H]1CC[C@@]2(O)[C@H]3Cc4ccc(O)c5c4[C@@]2(CCN3CC2CC2)[C@H]1O5`, on Mu-type opioid receptor [1], the 50% effective concentration (EC50) stood at 2.07 nM. The figures for the inhibition constant Ki (on Mu-type opioid receptor [2]; in [3]; in [4]) were 0.48 nM, 89.8 nM and 5.17 nM, respectively. For the same molecule, the values for the Ratio Ki (in [5]; in the assay filed under Mus musculus [6]) were 188 and 11, respectively. Moreover, the Emax in [7] was 23.5%. Also, the result with Mus musculus [8] and with Mus musculus [9] was inactive.

With `O=C(CCc1cnc[nH]1)N[C@H]1CC[C@@]2(O)[C@H]3Cc4ccc(O)c5c4[C@@]2(CCN3CC2CC2)[C@H]1O5`, the EC50 at Mu-type opioid receptor [1] was 9.47 nM. Besides, the Ki on Mu-type opioid receptor [2] came to 0.2 nM; in [3], 21.5 nM; in assay [4], 1.21 nM. For the same molecule, the Ratio Ki in [5] is 106; in the assay filed under Mus musculus [6], 6. The Emax in [7] worked out at 25.4%. For the same molecule, the result with Mus musculus [8] and in the assay with Mus musculus [9] was inactive.

Turning to `O=C(Cc1cnc[nH]1)N[C@H]1CC[C@@]2(O)[C@H]3Cc4ccc(O)c5c4[C@@]2(CCN3CC2CC2)[C@H]1O5`, the 50% effective concentration (EC50) on Mu-type opioid receptor [1] was found to be 3.61 nM. The inhibition constant Ki at Mu-type opioid receptor [2] was 1.34 nM; in assay [3] it was 79.4 nM; in assay [4] it was 3.57 nM. In addition, the results for the Ratio Ki (in assay [5]; in the assay listed under Mus musculus [6]) were 59 and 3, respectively. Besides, the maximal response (Emax) in [7] came out at 21%. Moreover, the result in the assay on Mus musculus [8] and in the assay on Mus musculus [9] was inactive.

Turning to `O=C(Cc1cc[nH]n1)N[C@@H]1CC[C@@]2(O)[C@H]3Cc4ccc(O)c5c4[C@@]2(CCN3CC2CC2)[C@H]1O5`, the concentration giving a half-maximal response (EC50) at Mu-type opioid receptor [1] was 2.5 nM. Further, the values for the Ki (on Mu-type opioid receptor [2]; in assay [3]; in assay [4]) were 0.2 nM, 36.8 nM and 5.05 nM, respectively. The Ratio Ki came out at 186 in [5] and 26 in the assay listed under Mus musculus [6]. Moreover, in assay [7], the maximum response (Emax) amounted to 20.4%. Besides, the MPE in the assay on Mus musculus [8] came out at 39.3%. In the assay on Mus musculus [9], the outcome was inactive.

In the case of `O=C(CCc1ncc[nH]1)N[C@H]1CC[C@@]2(O)[C@H]3Cc4ccc(O)c5c4[C@@]2(CCN3CC2CC2)[C@H]1O5`, on Mu-type opioid receptor [1], the EC50 came to 4.26 nM. The Ki at Mu-type opioid receptor [2] was found to be 0.69 nM; in [3] it was 3.94 nM; in assay [4], 0.79 nM. Further, the Ratio Ki was found to be 6 in assay [5] and 1 in the assay filed under Mus musculus [6]. For the same molecule, the maximum response (Emax) in [7] is 21.7%. Besides, the result with Mus musculus [8] and in the assay on Mus musculus [9] was inactive.

As for `O=C(CCc1cc[nH]n1)N[C@@H]1CC[C@@]2(O)[C@H]3Cc4ccc(O)c5c4[C@@]2(CCN3CC2CC2)[C@H]1O5`, the EC50 at Mu-type opioid receptor [1] was 2.76 nM. For the same molecule, the inhibition constant (Ki) stood at 0.21 nM on Mu-type opioid receptor [2], 42.2 nM in assay [3] and 2 nM in assay [4]. In addition, the Ratio Ki in [5] is 202; in the assay filed under Mus musculus [6], 10. The Emax in assay [7] worked out at 13.2%. For the same molecule, the result in the assay on Mus musculus [8] and in the assay with Mus musculus [9] was inactive.

Regarding `O=C(N[C@H]1CC[C@@]2(O)[C@H]3Cc4ccc(O)c5c4[C@@]2(CCN3CC2CC2)[C@H]1O5)c1cn[nH]c1`, the 50% effective concentration (EC50) on Mu-type opioid receptor [1] worked out at 1.24 nM. In addition, the Ki at Mu-type opioid receptor [2] turned out to be 0.59 nM; in assay [3], 37.5 nM; in [4], 4.7 nM. The Ratio Ki in assay [5] amounted to 64; in the assay filed under Mus musculus [6], 8. The maximal response (Emax) in assay [7] stood at 23.1%. Besides, the outcome in the assay on Mus musculus [8] and in the assay on Mus musculus [9] was inactive.

Consider `O=C(CCc1cn[nH]c1)N[C@H]1CC[C@@]2(O)[C@H]3Cc4ccc(O)c5c4[C@@]2(CCN3CC2CC2)[C@H]1O5`, for which the EC50 at Mu-type opioid receptor [1] worked out at 12.3 nM. Also, the Ki on Mu-type opioid receptor [2] is 1.09 nM; in assay [3], 91.2 nM; in [4], 39.5 nM. Further, the Ratio Ki in [5] stood at 83; in the assay listed under Mus musculus [6], 36. Besides, the Emax in assay [7] came out at 14.2%. The result with Mus musculus [8] and with Mus musculus [9] was inactive.

For the molecule `O=C(Cc1cnc[nH]1)N[C@@H]1CC[C@@]2(O)[C@H]3Cc4ccc(O)c5c4[C@@]2(CCN3CC2CC2)[C@H]1O5`, on Mu-type opioid receptor [1], the EC50 came to 4.64 nM. In addition, the inhibition constant Ki at Mu-type opioid receptor [2] was found to be 0.82 nM; in assay [3], 74.5 nM; in assay [4], 4.82 nM. The Ratio Ki came out at 91 in assay [5] and 6 in the assay listed under Mus musculus [6]. Further, in assay [7], the Emax was determined as 20.9%. Besides, the outcome in the assay on Mus musculus [8] and with Mus musculus [9] was inactive.

On to `O=C(CCc1cnc[nH]1)N[C@@H]1CC[C@@]2(O)[C@H]3Cc4ccc(O)c5c4[C@@]2(CCN3CC2CC2)[C@H]1O5`, for which the half-maximal effective concentration (EC50) at Mu-type opioid receptor [1] was found to be 3.19 nM. Moreover, the Ki at Mu-type opioid receptor [2] was 0.6 nM; in [3], 35.5 nM; in [4], 1.8 nM. Further, the Ratio Ki is 60 in assay [5] and 3 in the assay filed under Mus musculus [6]. Besides, the Emax in assay [7] was 15.7%. In addition, the outcome in the assay with Mus musculus [8] and in the assay on Mus musculus [9] was inactive.

Take `O=C(Cc1ncc[nH]1)N[C@H]1CC[C@@]2(O)[C@H]3Cc4ccc(O)c5c4[C@@]2(CCN3CC2CC2)[C@H]1O5`: the EC50 at Mu-type opioid receptor [1] is 1.81 nM. Besides, the Ki at Mu-type opioid receptor [2] came out at 0.83 nM; in assay [3], 17.7 nM; in [4], 3.45 nM. Besides, the results for the Ratio Ki (in assay [5]; in the assay filed under Mus musculus [6]) were 21 and 4, respectively. In assay [7], the Emax was found to be 19.2%. In addition, the MPE with Mus musculus [8] amounted to 36.9%.

`O=C(CCc1ncc[nH]1)N[C@@H]1CC[C@@]2(O)[C@H]3Cc4ccc(O)c5c4[C@@]2(CCN3CC2CC2)[C@H]1O5`: the concentration giving a half-maximal response (EC50) at Mu-type opioid receptor [1] came out at 1.24 nM. The inhibition constant (Ki) on Mu-type opioid receptor [2] turned out to be 0.57 nM; in assay [3], 55.8 nM; in assay [4] it was 0.57 nM. Besides, the Ratio Ki in assay [5] amounted to 99; in the assay listed under Mus musculus [6] it was 1. In [7], the Emax is 17.7%. Moreover, the outcome in the assay with Mus musculus [8] and with Mus musculus [9] was inactive.
